Data: ChEMBL document CHEMBL1135792, “Inhibition of the antibacterial target UDP-(3-O-acyl)-N-acetylglucosamine deacetylase (LpxC): isoxazoline zinc amidase inhibitors bearing diverse metal binding groups” (J Med Chem, 2002)
Converted amounts (≈) assume the structure as drawn.

Assays:
Escherichia coli [1] = test: Inhibition of Escherichia coli growth in vitro.; format: functional
[2] = target: T1, UDP-3-O-acyl-N-acetylglucosamine deacetylase (Escherichia coli K-12, UniProt P0A725); test: Inhibition of Escherichia coli LpxC(UDP-3-O-[R-3-hydroxymyristoyl]-GlcNAc deacetylase.
T1 sequence (P0A725 whole entry): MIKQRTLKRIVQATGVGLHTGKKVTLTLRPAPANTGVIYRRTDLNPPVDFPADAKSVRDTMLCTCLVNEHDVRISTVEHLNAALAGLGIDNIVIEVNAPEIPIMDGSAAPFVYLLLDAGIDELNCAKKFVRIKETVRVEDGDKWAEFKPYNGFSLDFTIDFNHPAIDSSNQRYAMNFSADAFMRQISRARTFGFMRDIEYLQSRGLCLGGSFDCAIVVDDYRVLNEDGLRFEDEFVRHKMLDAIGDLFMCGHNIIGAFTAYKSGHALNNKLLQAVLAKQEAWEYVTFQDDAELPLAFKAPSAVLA
Outline: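 Purified E. coli LpxC (2.5 nM) preincubated 30 min on ice with inhibitor (0.1-500 µg/mL) and 1 mg/mL BSA. Stopped with NaOH, substrate and product separated by PEI-cellulose TLC, phosphorimaged. IC50 from eq 1.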

Escherichia coli [3] = test: Inhibition of EnvAl Escherichia coli growth in vitro.; format: functional
Escherichia coli [4] = test: Inhibition of Escherichia coli LpxC in a second order rate constant
Outline: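 Purified E. coli LpxC (100 µM) preincubated at 30 °C with inhibitor (0-0.8 mM) in 100 mM bis-Tris pH 7, 12% DMF. Aliquots taken over time, diluted 10-fold into 27 mM UDP-GlcNAc, bis-Tris pH 7, 30 °C. UDP-GlcN read by fluorescamine (ex 395/em 485 nm). Pseudo-first-order kobs fit to exponential decay, then plotted against inhibitor concentration and fit by eq 2.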

Escherichia coli [5] = test: Antibacterial activity against EnvA1 Escherichia coli; format: functional
Escherichia coli [6] = test: Inhibitory activity measured against Escherichia coli; format: functional
Escherichia coli [7] = test: Antibacterial activity against Escherichia coli

Row | SMILES | zone diameter (Escherichia coli [1]) | IC50 [2] | zone diameter (Escherichia coli [3]) | Ki (Escherichia coli [4]) | MIC (Escherichia coli [5]) | zone diameter (Escherichia coli [6]) | MIC (Escherichia coli [7])
1 | COc1ccc(C2=NOC(S(N)(=O)=O)C2)cc1 (centres undefined) | < 6 mm | > 1200 µM | < 6 mm |  |  |  | 
2 | COc1ccc(C2=NOC(C(=O)NCO)C2)cc1 (racemic) | < 6 mm | > 400 µM | < 6 mm |  |  |  | 
3 | COc1ccc(C2=NO[C@@H]([C@@H](O)CS)C2)cc1 (relative stereo) | < 6 mm | > 400 µM | < 6 mm |  |  |  | 
4 | COc1ccc(C2=NO[C@@H](C(=O)NO)C2)cc1 | < 6 mm |  | < 6 mm |  |  |  | 
5 | COc1ccc(C2=NOC([C@H]3CS3)C2)cc1 (some centres undefined) | < 6 mm |  | < 6 mm | 800 µM |  |  | 
6 | COc1ccc(C2=NOC([C@@H]3CS3)C2)cc1 (some centres undefined) | < 6 mm |  | < 6 mm | 300 µM |  |  | 
7 | COc1ccc(C2=NOC(C(=O)O)C2)cc1 (racemic) | < 6 mm | > 450 µM | < 6 mm |  |  |  | 
8 | COc1ccc(C2=NOC(C(=O)NNC=O)C2)cc1 (racemic) | < 6 mm | 400 µM | < 6 mm |  |  |  | 
9 | COc1ccc(C2=NOC(S(C)(=O)=O)C2)cc1 (racemic) | < 6 mm | > 392 µM | < 6 mm |  |  |  | 
10 | COc1ccc(C2=N[C@@H](C(=O)NO)CO2)cc1 | 11 mm | 3 µM | 24 mm |  |  |  | 
11 | COc1ccc(C2=NO[C@H](C(=O)NO)C2)cc1 |  | 4.37 µM | 26 mm |  | 3.9 µg/mL (≈ 16.5 µM) | < 6 mm | 
12 | COc1ccc(C2=NOC(C(=O)NN)C2)cc1 (racemic) | < 6 mm | > 425 µM | < 6 mm |  |  |  | 
13 | COc1ccc(C2=NOC(P(=O)(O)O)C2)cc1 (racemic) | < 6 mm | 4 µM | < 6 mm |  |  |  | 
14 | COc1ccc(C2=NOC(C(=O)Nc3ccccn3)C2)cc1 (racemic) | < 6 mm | > 336 µM | < 6 mm |  |  |  | 
15 | COc1ccc(C2=NOC(P(C)(=O)O)C2)cc1 (racemic) | < 6 mm | 170 µM | < 6 mm |  |  |  | 
16 | COc1ccc(C2=NOC(C(=O)NO)C2)cc1 (racemic) | < 6 mm | 13 µM | 21 mm |  |  |  | 
17 | COc1ccc(C2=NOC(CS)C2)cc1 (racemic) | < 6 mm | 22 µM | < 6 mm |  |  |  | 
18 | COc1ccc(C2=NOC(C(=O)Nc3nccs3)C2)cc1 (racemic) | < 6 mm | > 392 µM | < 6 mm |  |  |  | 
19 | COc1ccc(C2=NOC(C(=O)CSC(C)=O)C2)cc1 (racemic) | < 6 mm | 12 µM | < 6 mm |  |  |  | 
20 | COc1ccc(C2=NOC(C(=O)CS)C2)cc1 (racemic) | < 6 mm | 27 µM | < 6 mm |  |  |  | 
21 | COc1ccc(C2=NO[C@@H]([C@H](O)CS)C2)cc1 (relative stereo) | < 6 mm | > 400 µM | < 6 mm |  |  |  | 
22 | CO[C@H]1/C=C/O[C@@]2(C)Oc3c(C)c(O)c4c(O)c(c(/C=N/N5CCN(C)CC5)c(O)c4c3C2=O)NC(=O)/C(C)=C\C=C\[C@H](C)[C@H](O)[C@@H](C)[C@@H](O)[C@@H](C)[C@H](OC(C)=O)[C@@H]1C [RIFAMPIN] |  |  |  |  |  |  | 2 µg/mL (≈ 2.43 µM)
